Here are results for 17 molecules from ChEMBL document CHEMBL4819119, “Design and evaluation of 1,2,3-dithiazoles and fused 1,2,4-dithiazines as anti-cancer agents” (Bioorg Med Chem Lett, 2021).

Each structure is given as a SMILES string. Converted amounts (≈) assume the structure as drawn.

One experiment deals with Cryptococcus neoformans. The experiment in a line: Antifungal activity against Cryptococcus neoformans. The class given is functional.
In experiment [1] the test system is 5637. The experiment in a line: Cytotoxicity against human 5637 cells assessed as reduction in cell viability incubated for 3 hrs by MTT assay. In kind it is functional, cell-based. The conditions noted are these: Homo sapiens, 5637, 3 h.
In experiment [2] the test system is PANC-1. In words: Cytotoxicity against human PANC1 cells assessed as reduction in cell viability incubated upto 72 hrs by MTT assay. The class given is functional, cell-based. The settings on record: PANC-1, 72 h.
Experiment [3] relates to Feline immunodeficiency virus. In words: Antiviral activity against Feline immunodeficiency virus. In kind it is functional, organism-based.
The next experiment deals with MCF7. In words: Cytotoxicity against human MCF7 cells assessed as reduction in cell viability incubated for 72 hrs by alamar blue assay. In kind it is functional, cell-based. The conditions noted are these: MCF7, 72 h. In short, it runs like this:
(§1)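 Cells seeded in 384-well plates and dosed 24 h after plating, in quadruplicate. Viability was read by alamarBlue fluorescence at 72 h. IC50 came from nonlinear regression as the mean of 4 replicates. Growth media carried 10% FBS and 1% pen/strep: UCH1/UCH2 in 4:1 IMDM:RPMI-1640 in gel-coated flasks; A431, PANC1 and WS1 in DMEM; DU145 and MCF7 in MEM; 5637 in RPMI-1640.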

The test system of experiment [4] is DU-145. The experiment in a line: Cytotoxicity against human DU-145 cells assessed as reduction in cell viability incubated for 72 hrs by alamar blue assay. The settings on record: DU-145, 72 h. In kind it is functional, cell-based. In short, it runs like this:
as §1
(In general: The colour change of resazurin is a common sign of viable cells or microbes.)

Experiment [5] deals with T1, Neutral amino acid transporter B(0) (Homo sapiens, UniProt Q15758).
T1 sequence (Q15758 whole entry): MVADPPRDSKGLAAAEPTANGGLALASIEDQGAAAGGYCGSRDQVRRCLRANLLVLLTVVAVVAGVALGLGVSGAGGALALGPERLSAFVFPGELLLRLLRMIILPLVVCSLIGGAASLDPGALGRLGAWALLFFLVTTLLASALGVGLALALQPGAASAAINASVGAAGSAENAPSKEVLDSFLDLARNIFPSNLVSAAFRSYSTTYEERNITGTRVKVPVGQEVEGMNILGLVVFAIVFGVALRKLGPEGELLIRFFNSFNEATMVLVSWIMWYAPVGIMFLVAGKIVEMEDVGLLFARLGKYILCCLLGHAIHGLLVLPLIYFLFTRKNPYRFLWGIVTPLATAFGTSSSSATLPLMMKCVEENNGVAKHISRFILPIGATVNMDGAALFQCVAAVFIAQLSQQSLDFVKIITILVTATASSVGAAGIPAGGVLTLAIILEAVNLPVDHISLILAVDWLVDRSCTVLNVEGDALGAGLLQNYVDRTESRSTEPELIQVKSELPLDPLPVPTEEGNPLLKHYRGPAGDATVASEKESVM
In words: Inhibition of ASCT2 (unknown origin).

For experiment [6], the system named is 5637. The experiment in a line: Cytotoxicity against human 5637 cells assessed as reduction in cell viability incubated for 72 hrs by alamar blue assay. The class given is functional, cell-based. The conditions noted are these: Homo sapiens, 5637, 72 h. In short, it runs like this: as §1
Experiment [7] can be described thus: Cytotoxicity against human UCH1 cells assessed as reduction in cell viability incubated for 72 hrs by alamar blue assay. The settings on record: UCH1, 72 h. In kind it is functional, cell-based. In short, it runs like this:
as §1

Experiment [8] is described as follows: Cytotoxicity against human UCH2 cells assessed as reduction in cell viability incubated for 72 hrs by alamar blue assay. The class given is functional, cell-based. The conditions noted are these: UCH2, 72 h. In short, it runs like this:
as §1

The subject of experiment [9] is PANC-1. The experiment in a line: Cytotoxicity against human PANC1 cells assessed as reduction in cell viability incubated for 72 hrs by alamar blue assay. In kind it is functional, cell-based. The settings on record: PANC-1, 72 h. The essentials:
as §1

The nature of experiment [10]: Cytotoxicity against human WS1 cells assessed as reduction in cell viability incubated for 72 hrs by alamar blue assay. In kind it is cell-based. The settings on record: WS1, 72 h. The essentials:
as §1

The subject of another experiment is A-431. The experiment in a line: Cytotoxicity against human A-431 cells assessed as reduction in cell viability incubated for 72 hrs by alamar blue assay. The class given is functional, cell-based. The settings on record: A-431, 72 h. The essentials: as §1
Another experiment relates to L1210. The experiment in a line: Cytotoxicity against mouse L1210 cells. In kind it is functional, cell-based.
Another experiment deals with K562. In words: Cytotoxicity against human K562 cells. In kind it is functional, cell-based.
The subject of experiment [11] is DU-145. In words: Cytotoxicity against human DU-145 cells. The class given is functional, cell-based.
A further experiment has as its system Staphylococcus aureus. In words: Antibacterial activity against Staphylococcus aureus. In kind it is functional.
A further experiment deals with Listeria monocytogenes. The experiment in a line: Antibacterial activity against Listeria monocytogenes. In kind it is functional.
In a further experiment the test system is Enterococcus faecalis. The experiment in a line: Antibacterial activity against Enterococcus faecalis. In kind it is functional.

As a reminder, the MIC is the smallest concentration in the dilution series that meets the test's criterion for growth inhibition. Read a low MIC as greater potency. Consider `N#Cc1ccccc1/N=c1\ssnc1Cl`, for which, in the experiment on Cryptococcus neoformans, the MIC is 8 µg/mL (≈ 31.5 µM).
A word on the IC50: it is the concentration needed to halve the response being measured. With `Cc1ccc(Nc2nccc(N(C)c3ccc4c(C)n(C)nc4c3)n2)cc1S(N)(=O)=O` [PAZOPANIB], the IC50 in the experiment on 5637 [1] came to 15 µM.
`Cc1[nH]c2ccccc2c1CCNCc1ccc(/C=C/C(=O)NO)cc1` [PANOBINOSTAT]: the IC50 in the experiment on PANC-1 [2] came to 1 µM.
As a reminder, the EC50 is the concentration at which the effect is half-maximal. Higher therefore signals a less potent agent. With `CCOC(=O)c1c2n[se]sc-2c(Cl)c1Cl`, in experiment [3], a half-maximal effect (EC50) was put at 0.082 µM.
Take `CC.FC(F)(F)Oc1ccc(/N=c2\ssnc2Cl)cc1Cl`: the 50% inhibitory concentration (IC50) is 88 µM in the experiment on MCF7; 32 µM in the experiment with DU-145 [4]; 8.1 µM in experiment [5]; 33 µM with 5637 [6]; over 100 µM in [7]; 43 µM in experiment [8]. Moreover, the IC50 (in the experiment on PANC-1 [9]; in experiment [10]; with A-431) was over 100 µM each time.
For `N#Cc1cnn(CCc2ccccc2)c1/N=c1\ssnc1Cl`, the IC50 in the experiment with L1210 was found to be 5 µM; with K562 it was 3 µM.
As for `COc1ccc(/N=c2\ssnc2Cl)cc1`, inhibition of growth in the experiment on Cryptococcus neoformans (MIC) required 8 µg/mL (≈ 30.9 µM).
`N#CSCCN1CCN(c2nss/c2=N\c2ccccc2)CC1`: the IC50 is 32 µM in the experiment on MCF7; 14 µM in the experiment on DU-145 [4]; 93 µM in the experiment with 5637 [6]; 38 µM in [7]; 38 µM in experiment [8]; 16 µM with PANC-1 [9]. The IC50 (in [10]; in the experiment with A-431) was over 100 µM each time.
As to `N#Cc1c(Br)cccc1/N=c1\ssnc1Cl`, the IC50 with MCF7 is 28 µM; in the experiment with DU-145 [4] it was 42 µM; with 5637 [6], 14 µM; in experiment [7] it was 39 µM; in experiment [8], 65 µM; with PANC-1 [9], 13 µM. Further, the IC50 (in [10]; in the experiment on A-431) was over 100 µM in each case.
As to `Clc1nss/c1=N\c1ccc(Oc2ccccc2)cc1`, the IC50 in the experiment on MCF7 is 35 µM; in the experiment with DU-145 [4], over 100 µM; in the experiment with 5637 [6] it was 35 µM; in experiment [7] it was 30 µM; in [8], 33 µM; with PANC-1 [9] it was 55 µM. For the same molecule, the IC50 (in experiment [10]; in the experiment on A-431) was over 100 µM in each case.
As to `O=C(OCCN1CCN(c2nss/c2=N\c2ccccc2)CC1)c1ccccc1`, the IC50 in the experiment on MCF7 amounted to 17 µM; in the experiment on DU-145 [4] it was 30 µM; in the experiment with 5637 [6], 13 µM; in [7] it was 23 µM; in experiment [8], 34 µM; in the experiment on PANC-1 [9], 60 µM. Besides, the IC50 stood at 38 µM in experiment [10] and 36 µM in the experiment with A-431.
As to `CCCCOc1ccc(/N=c2\ssnc2Cl)cc1`, the IC50 was 42 µM with MCF7; 52 µM in the experiment on DU-145 [4]; 18 µM with 5637 [6]; 54 µM in experiment [7]; 48 µM in experiment [8]; over 100 µM in the experiment with PANC-1 [9]. Besides, the IC50 (in experiment [10]; in the experiment on A-431) was over 100 µM throughout.
As to `O=S(=O)(Nc1ncccn1)c1ccc(/N=c2\ssnc2Cl)cc1`, the IC50 stood at 3 µM in the experiment on MCF7; 29 µM with DU-145 [4]; 39 µM in the experiment on 5637 [6]; 34 µM in experiment [7]; 19 µM in experiment [8]; 37 µM in the experiment with PANC-1 [9]. Moreover, the IC50 (in experiment [10]; in the experiment with A-431) was over 100 µM in each case.
`CC(=O)O[C@@]12CO[C@@H]1C[C@H](O)[C@@]1(C)C(=O)[C@H](O)C3=C(C)[C@@H](OC(=O)[C@H](O)[C@@H](NC(=O)OC(C)(C)C)c4ccccc4)C[C@@](O)([C@@H](OC(=O)c4ccccc4)[C@H]21)C3(C)C` [DOCETAXEL ANHYDROUS]: the midpoint of inhibition in the experiment with DU-145 [11], the IC50, lay at 0.005 µM.
`CCOC(=O)c1c2nssc-2c(Cl)c1Cl` came in with an EC50 in experiment [3] of 0.31 µM.
Take `Clc1nss/c1=N\c1cc(-c2ccccc2)n[nH]1`: the IC50 was determined as 9.3 µM in the experiment on MCF7; 11 µM in the experiment with DU-145 [4]; 16 µM with 5637 [6]; 59 µM in [7]; 38 µM in experiment [8]; 23 µM in the experiment on PANC-1 [9]. Further, the IC50 (in experiment [10]; in the experiment on A-431) was over 100 µM each time.
Consider `Clc1nss/c1=N\c1ccccc1`, for which the MIC with Staphylococcus aureus, with Listeria monocytogenes and against Enterococcus faecalis was 16 µg/mL (≈ 70 µM) in each case.
